Results on 38 variants are retold here after the RNAGym collection of RNA variant scans (doi:10.1126/science.aae0568).

B1: tRNA (parent)
chain: GUUCCGUUGGCGUAAUGGUAACGCGUCUCCCUCCUAAGGAGAAGACUGCGGGUUCGAGUCCCGUACGGAACG

Variants at the floor of the assay were thinned out.

The data set covers variants of B1. The data set can be described thus: yeast fitness relative to wild type (ratio to wild type); higher = fitter; tRNA-Arg(CCU), competitive growth, 37 C, YPD. The gist of the method: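 Amplicons of the tRNA-Arg(CCU) gene were sequenced, 100-nucleotide paired-end, from the start population and from each end population of a pooled yeast competition. The competition, in six parallel replicates, lasted 24 hours in YPD at 37°C. Fitness relative to wild type was calculated from changes in genotype frequencies. Genotypes had to have ≥ 100 starting reads, and estimates < 0.5 were set to 0.5.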
GUUCCGUUGGCGUAAUGGUAACGCGUCUCCCUCCUAAGGAAUAGACUGCGGGUUCGAGGCCCGUACGGAACG [G41A A42U U59G]: the yeast fitness is at most 0.5.

GUUCCGUUGGCGUAAUGGUAGCGCCUGUCCCUCCUAAGGAGCAGACUGCGGGUUCGAGUCCCGUACGGAACG [A21G G25C C27G A42C]: the yeast fitness is at most 0.5.

For GUUCCGUUGGCCUAAUGGUAAUGCGUAUCCCUCCUAAGGAGAAGACUGUGGGUUCGAGUCCCGUACGGAACG [G12C C22U C27A C49U], the yeast fitness was at most 0.5.

For GAUCCGUUGGGGUAAUGGUAGCGCGUCUCCCUCCUAGGGAGAAGACUGCGGGUUCGAGUCCCGUACGGAACG [U2A C11G A21G A37G], the yeast fitness was at most 0.5.

Take GUUCCGUUGGCGUAAUGGUAACGCGUCUGCCUCCUAAGGAGAAGACUGCGGGUUCGAGUCCCGUACGGAGCG [C29G A70G]: the yeast fitness amounted to 0.548.

In the case of GUUCCGUUGGCGUAAUGGUAACGCGUCUCUCUCCUAAGGAGAAGACUGCGGAUCCGAGUCCCGUACGGAACG [C30U G52A U54C], the yeast fitness is at most 0.5.

GUUCCGUUGGCGUAAUGGUACCGCGUCUUCCUCCAAAGGAGAAGACUGCGGGUUCGAGUCGCGUACGGAACG [A21C C29U U35A C61G]: the yeast fitness came out at 0.707.

Take GUUCCGUCGGCGUACUGGUAACGCGUCUCCCUCCUAAGGAGAAGACUGCGGGUUCGAGUCCCAUACGGAACG [U8C A15C G63A]: the yeast fitness is at most 0.5.

With GUUCCGUCGGGGUAAUGCUAACGCGUCUCCCUCCUAAGGAGAAGACUGAGGGUUCGAGUCCCGUACGGACCG [U8C C11G G18C C49A A70C], the yeast fitness was at most 0.5.

As for GUUCCGUUGGCGUUAUGGUAACGCGUCUCCCUCCUAAGGUGAAGACUGCGGGUUCGAGUCCCGUACGGAACG [A14U A40U], the yeast fitness stood at 0.597.

For GGUCCGUUGGCGUAAUGGUAACGCGUCUCCCUCCUAAGGAGUAGACUGCGGGUUCGAGUCCCGUACGGAUCG [U2G A42U A70U], the yeast fitness came to 0.539.

For GUUCCGUUGGCGUAAUGGUGACGCGUCUCCCUUCUAAGGGGAAGACUGCGGGUUCGAGUCCGGUACGGAUCG [A20G C33U A40G C62G A70U], the yeast fitness is at most 0.5.

Take GUUCCGUUGGCGUAAUGGUAACGCGUCUCCUUGCUAAGGAGAAGACUGAGAGUUCGAGUCCCGUACGGAACG [C31U C33G C49A G51A]: the yeast fitness was 0.563.

For the variant GUUCUGUUGGCGUAAUGGGAUCGCGUCUGCCUCCUAAGGAGAAGACUGCGGGUUCGAGUCCCGUACGGAACG [C5U U19G A21U C29G], the yeast fitness was at most 0.5.

For GUUCUGUUGGCGUAAUCGUAACGCGUCUCGCUCCUAAGGAGAAGACUGCGGGUUGGAGUCCCGUACGGAACG [C5U G17C C30G C55G], the yeast fitness was at most 0.5.

On to GUUCCGUUGGCGUAAUGGUAACGCGUCUCCCUCCUCAGGAGAAGACACCGGGUGCGAGUGCCGUACGGAACG [A36C U47A G48C U54G C60G], for which the yeast fitness was at most 0.5.

Regarding GUUCCGUUGGCGUAAUGGUAACGUGUCUCCCUCCUAAGGAGAAGACUGCGGGUUCGAGUCCCGUACGGUACG [C24U A69U], the yeast fitness came out at 0.99.

As for GUUCCGUUGGCGUAAUGGUAACGGGUCUCCCUCUUCAGGAGAAGACUGCGGGUUCGAGUCCCGUACGGAACG [C24G C34U A36C], the yeast fitness is at most 0.5.

For GUUCCGUUGGCGUAAUGCUAACGCGUCUCCCUCGUAAGGAGAAGCCUGCGGGUUCGAGUCCCGUACGGAACG [G18C C34G A45C], the yeast fitness was at most 0.5.

With GUUCCAUUGGCGUAAUGGUAACGCGUCUCCCUCCUAAGGAGAAAACUGCGGGUUCGAGUGCCGCACGGAACG [G6A G44A C60G U64C], the yeast fitness was at most 0.5.

In the case of GUUCCGUUGGCGUAGUGGUAUCGCGUCUCCCUCCUAAGGAGAAGGCUGCGGGUUCGAGUCCGGUACGGAACG [A15G A21U A45G C62G], the yeast fitness turned out to be 0.506.

Turning to GUUCCGUUGGCGUAAUGGUAACGCGUCUUCCUCCUGAGGUGAAGACUGCGGGUUCCAGUCCCGUACGGCACG [C29U A36G A40U G56C A69C], the yeast fitness is at most 0.5.

GUUCCGUUGGCGUAAUGCUAACGCGUCUCCAUCCUAGGGAGAAGACUGCGGGUUCGACUCCCGUACGGAACG [G18C C31A A37G G58C]: the yeast fitness is at most 0.5.

As to GUUCCGUUGGCGUAAUGGUAACGGGUUUGCCUCGUGAGGAGAUGACUGCGGGUUCGAGUCCCGUACGGAACG [C24G C27U C29G C34G A36G A43U], the yeast fitness was at most 0.5.

In the case of GUUCCGUUGGCGUAAUGGUAGUGUGUCUCCCUCCUAUGGAGAAGGGUGCGGGUUCGAGUCCCGUACGCAACG [A21G C22U C24U A37U A45G C46G G68C], the yeast fitness was at most 0.5.

For the variant GUUCCGUUGGCAUAAUGGUAACGCGUCUCCCUCCUAAGGAGAAGACUGCGGGUUCGAGUCCCGUACGGUACG [G12A A69U], the yeast fitness is 1.03.

Regarding GGUCCGUUGGCGUACUGGUAACGCGUCUCCCUCCUAGGGAGAUGACUGCGGGUUCGAGUCCCGUACGGAACG [U2G A15C A37G A43U], the yeast fitness is at most 0.5.

Consider GUUCCGUUGGCAUAAUGGUUACGCGUCUCCAUCCUAAGGAGAAGACUGCGGAUUCGAGUCCCGUAUGGAACG [G12A A20U C31A G52A C66U], for which the yeast fitness was at most 0.5.

In the case of GUUCCGUUGGCGUAAUGGUAACGCGUCUCCCUCCUAUGGAGAUGACUGCGGGUUCGUGUCCCGUAAGGAACG [A37U A43U A57U C66A], the yeast fitness was at most 0.5.

In the case of GUUCCGUUGGCGUAAUGGUAACGGGUCUCCCUGCUAAGGAGAAGACUGCGGGUUCGAGUACCAUACGGAACG [C24G C33G C60A G63A], the yeast fitness was at most 0.5.

GUUCCGUUGGCGUAAUGGUAACGCGUCUCCCUCCUAAGGAGAAGACUGCGGGUUCGACUCCCGUACGGAACG [G58C]: the yeast fitness stood at 0.992.

As for GUUCCGUUGGCGUAAUGGUAACGCGUCUCCCUCCUAAGGAGACGACUGCGGGUUCGAGUCCCGUACGGUCCG [A43C A69U A70C], the yeast fitness is 1.03.

Turning to GUUCGGUUCGCGUCAUGGUAACGCGUCUCCCUCCUAAGGAGAAGACUGCGGGUUCGAGUCCCGUACGGAACG [C5G G9C A14C], the yeast fitness is at most 0.5.

As to GUUCCGUUGGCGUAAUGGUAACGCGUCUCGCUCCUAAGGAAAAGCCUGCGGGUUCGAGUCCCGUACGGAACG [C30G G41A A45C], the yeast fitness is at most 0.5.

Turning to GUUCCGUUCGCGUAUUGGUAACGCGUCGCCCUCCUAAGGAGAAGACUGCGGGUUCGAGUCCCGUAAGGAACG [G9C A15U U28G C66A], the yeast fitness was at most 0.5.

With GUUCCGUUGGCGUAGUGGUAACGCGUCUCCCUCCUAAGGAGAUGAAUGCGGGUUCGAGUCCCGUACGGAACG [A15G A43U C46A], the yeast fitness is 0.671.

For GCUCCGUUGGCGUAAUGGUAACGUGUCUUACUCCUAAGGAGAAGACUGCGGGUUCGAGUCCCGUACGGUACG [U2C C24U C29U C30A A69U], the yeast fitness was at most 0.5.

Consider GUUCCGUUGGCGUAAUGGUAAUGCGUUUCCCUCCUAAGGAGAACACUGCGGGUUCGAGUCCCGUACGGAACG [C22U C27U G44C], for which the yeast fitness was found to be 0.659.
